From ChEMBL document CHEMBL4184183, “Novel sulfenamides and sulfonamides based on pyridazinone and pyridazine scaffolds as CB1 receptor ligand antagonists” (Bioorg Med Chem, 2018)
pIC50, pKi: −log10 of the molar value. The source made the active and inactive calls. No cut-off for these calls is given here.

Experiments:
Cannabinoid receptor 1 [1] = biological target: T1, Cannabinoid receptor 1 (Homo sapiens, UniProt P21554); experiment: Displacement of [3H]CP,55-940 from recombinant human CB1 receptor expressed in HEK293 EBNA cell membranes after 90 mins by microbeta scintillation counting method; conditions: for pKi: read-out: Ki
T1 sequence (P21554 whole entry): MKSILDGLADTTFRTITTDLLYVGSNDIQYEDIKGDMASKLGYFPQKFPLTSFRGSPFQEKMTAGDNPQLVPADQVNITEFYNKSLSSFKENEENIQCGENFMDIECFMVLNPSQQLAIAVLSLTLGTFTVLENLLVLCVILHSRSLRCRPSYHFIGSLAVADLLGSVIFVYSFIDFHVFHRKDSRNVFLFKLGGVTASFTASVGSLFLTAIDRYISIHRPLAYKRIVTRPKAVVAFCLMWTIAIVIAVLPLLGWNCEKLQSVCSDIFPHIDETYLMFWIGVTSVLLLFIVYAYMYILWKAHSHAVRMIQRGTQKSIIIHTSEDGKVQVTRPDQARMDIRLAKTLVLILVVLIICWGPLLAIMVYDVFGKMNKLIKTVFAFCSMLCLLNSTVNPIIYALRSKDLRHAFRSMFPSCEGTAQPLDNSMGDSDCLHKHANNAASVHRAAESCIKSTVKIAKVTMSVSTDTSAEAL

Cannabinoid receptor 2 [2] = biological target: T2, Cannabinoid receptor 2 (Homo sapiens, UniProt P34972); experiment: Displacement of [3H]CP,55-940 from recombinant human CB2 receptor expressed in HEK293 EBNA cell membranes at 40 uM after 90 mins by microbeta scintillation counting method relative to control
T2 sequence (P34972 whole entry): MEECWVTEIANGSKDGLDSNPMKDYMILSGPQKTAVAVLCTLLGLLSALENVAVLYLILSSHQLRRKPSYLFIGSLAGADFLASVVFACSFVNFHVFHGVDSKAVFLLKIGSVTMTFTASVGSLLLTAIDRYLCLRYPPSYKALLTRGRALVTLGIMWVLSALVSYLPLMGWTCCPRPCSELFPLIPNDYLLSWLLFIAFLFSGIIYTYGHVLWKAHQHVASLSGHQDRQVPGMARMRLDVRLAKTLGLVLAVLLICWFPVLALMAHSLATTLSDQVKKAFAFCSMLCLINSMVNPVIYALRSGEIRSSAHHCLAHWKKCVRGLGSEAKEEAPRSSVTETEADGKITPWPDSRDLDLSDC
Method in brief: (§1)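 Competition binding with [³H]-CP55,940 on human CB₁R or CB₂R transfected into HEK293 EBNA cells; each compound screened once at 40 µM for percent displacement of radioligand.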

Cannabinoid receptor 2 [3] = biological target: T2, Cannabinoid receptor 2; experiment: Displacement of [3H]CP,55-940 from recombinant human CB2 receptor expressed in HEK293 EBNA cell membranes after 90 mins by microbeta scintillation counting method; conditions: for pKi: read-out: Ki
Cannabinoid receptor 1 [4] = biological target: T1, Cannabinoid receptor 1; experiment: Displacement of [3H]CP,55-940 from recombinant human CB1 receptor expressed in HEK293 EBNA cell membranes at 40 uM after 90 mins by microbeta scintillation counting method relative to control; method in brief: as §1
Cannabinoid receptor 1 [5] = biological target: T1, Cannabinoid receptor 1; experiment: Antagonist activity at human CB1 receptor expressed in CHO cell membranes assessed as reduction in GTPgammaS binding after 30 mins by microbeta counting method; format: functional, cell-based
Mus musculus [6] = experiment: Analgesic effect in mouse assessed as elevation in latency response at 2.5 mg/kg measured after 5 mins by hot plate test; format: functional, organism-based
Method in brief: (§2)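 Hot-plate test in mice, read as latency to respond to the painful stimulus. Test agent at 2.5 mg/kg was given alone or with the cannabinoid agonist Δ9-THC at 5 mg/kg. […] 7-9 mice per group; means SEM; one-way ANOVA with Student-Newman-Keuls test.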

Mus musculus [7] = experiment: Analgesic effect in mouse assessed as elevation in latency response at 1 mg/kg measured after 5 mins by hot plate test; format: functional, organism-based
Mus musculus [8] = experiment: Reversal of delta9-THC-induced analgesic effect in mouse assessed as reduction in delta9-THC-induced elevation in latency response at 2.5 mg/kg measured after 5 mins by hot plate test; format: organism-based; conditions: in vivo; method in brief: as §2

Row | SMILES | pKi (Cannabinoid receptor 1 [1]) | inhibition (Cannabinoid receptor 2 [2]) | pKi (Cannabinoid receptor 2 [3]) | inhibition (Cannabinoid receptor 1 [4]) | pIC50 (Cannabinoid receptor 1 [5]) | Activity (Mus musculus [6]) | Ki (Cannabinoid receptor 1 [1]) | Ki (Cannabinoid receptor 2 [3]) | Activity (Mus musculus [7]) | Activity (Mus musculus [8])
1 | Cc1ccc(Cn2nc(-c3ccc(C)cc3)cc(SNC3CCCCCC3)c2=O)cc1 | < 4.40 | inactive | < 4.40 | inactive | – | – | – | – | – | –
2 | Cc1ccc(-c2cc(SNCC3CCC4CC3C4(C)C)nnc2-c2ccc(C)cc2)cc1 (centres undefined) | 5.90 | < 70% | < 4.40 | > 70% | – | – | – | – | – | –
3 | Cc1ccc(-c2cc(S(=O)(=O)NC3CC4CC(C3C)C4(C)C)nnc2-c2ccc(C)cc2)cc1 (centres undefined) | 7.14 | < 70% | < 4.40 | > 70% | 6.26 | – | – | – | – | –
4 | Cc1ccc(-c2cc(S(=O)(=O)NC3CC(C)CCC3C(C)C)nnc2-c2ccc(C)cc2)cc1 (centres undefined) | < 5.00 | < 70% | < 4.40 | > 70% | – | – | – | – | – | –
5 | Cc1ccc(-c2cc(S(=O)(=O)NCC3CCC4CC3C4(C)C)nnc2-c2ccc(C)cc2)cc1 (centres undefined) | < 5.00 | < 70% | < 4.40 | > 70% | – | – | – | – | – | –
6 | Cc1ccc(-c2cc(SNC3CCCCCC3)nnc2-c2ccc(C)cc2)cc1 | 6.22 | < 70% | < 4.40 | > 70% | – | – | – | – | – | –
7 | Cc1ccc(-c2cc(SNC3CC4CCC3(C)C4(C)C)nnc2-c2ccc(C)cc2)cc1 (centres undefined) | 7.35 | < 70% | < 4.40 | > 70% | 6.60 | – | – | – | – | –
8 | Cc1ccc(-c2cc(SNCC34CC5CC(CC(C5)C3)C4)nnc2-c2ccc(C)cc2)cc1 | 6.07 | < 70% | < 4.40 | > 70% | – | – | – | – | – | –
9 | Cc1ccc(-c2cc(SNCCN3CCOCC3)nnc2-c2ccc(C)cc2)cc1 | – | < 70% | < 4.40 | > 70% | – | – | – | – | – | –
10 | Cc1ccc(-c2cc(SNC3CC4CC(C3C)C4(C)C)nnc2-c2ccc(C)cc2)cc1 (centres undefined) | 7.12 | < 70% | < 4.40 | > 70% | 6.74 | inactive | – | – | – | –
11 | Cc1ccc(-c2cc(SNC3C4(C)CCC(C4)C3(C)C)nnc2-c2ccc(C)cc2)cc1 (centres undefined) | 6.61 | < 70% | < 4.40 | > 70% | – | – | – | – | – | –
12 | Cc1ccc(-c2cc(S(=O)(=O)NC3CCCCCC3)nnc2-c2ccc(C)cc2)cc1 | 6.10 | < 70% | < 4.40 | > 70% | – | – | – | – | – | –
13 | Cc1ccc(-c2cc(S(=O)(=O)NC3CC4CCC3(C)C4(C)C)nnc2-c2ccc(C)cc2)cc1 (centres undefined) | 5.89 | < 70% | < 4.40 | > 70% | – | – | – | – | – | –
14 | Cc1ccc(-c2cc(SNC3CCCCC3)nnc2-c2ccc(C)cc2)cc1 | – | – | – | – | – | – | Nd(Insoluble) | Nd(Insoluble) | – | –
15 | Cc1c(C(=O)NN2CCCCC2)nn(-c2ccc(Cl)cc2Cl)c1-c1ccc(Cl)cc1 | – | – | – | – | – | – | – | – | inactive | –
16 | Cc1ccc(-c2cc(S(=O)(=O)NC3CCCCC3)nnc2-c2ccc(C)cc2)cc1 | 5.44 | < 70% | < 4.40 | > 70% | – | – | – | – | – | –
17 | Cc1ccc(Cn2nc(-c3ccc(C)cc3)cc(S(=O)(=O)NC3CCCCCC3)c2=O)cc1 | 5.92 | < 70% | 5.59 | > 70% | – | – | – | – | – | Toxic
18 | Cc1ccc(-c2cc(SNC3CC(C)CCC3C(C)C)nnc2-c2ccc(C)cc2)cc1 (centres undefined) | 6.15 | < 70% | < 4.40 | > 70% | – | – | – | – | – | –
19 | Cc1ccc(-c2cc(SNC3CCCC3)nnc2-c2ccc(C)cc2)cc1 | 6.14 | < 70% | < 4.40 | > 70% | – | – | – | – | – | –
20 | Cc1ccc(-c2cc(S(=O)(=O)NC3CCCC3)nnc2-c2ccc(C)cc2)cc1 | 5.84 | < 70% | < 4.40 | > 70% | – | – | – | – | – | –
